Among the data in ChEMBL document CHEMBL6134784, “Furoxan-piplartine hybrids as effective NO donors and ROS inducers in PC3 cancer cells: design, synthesis, and biological evaluation” (RSC Med Chem, 2024) are selectivity ratio, IC50 and Activity values, retold here.

A short description of series [1]: Selectivity index, ratio of IC50 for cytotoxicity against human MCF-10A cells to IC50 for cytotoxicity against human MCF7 cells. It is filed as toxicity, cell-based. The following applies: MCF-10A cells versus MCF7 cells, read-out: Ratio IC50. The procedure, abridged: (§1)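 CCK-8 was added for 3 h and A450 read, with vehicle set as 100% viability. IC50 was fitted by nonlinear regression from ≥2 experiments in triplicate. SI = normal-cell IC50 divided by the matched cancer-cell IC50.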

A short description of series [2]: Selectivity index, ratio of IC50 for cytotoxicity against human PNT2 cells to IC50 for cytotoxicity against human PC-3 cells. Type of series: toxicity, cell-based. The following applies: PNT2 cells versus PC-3 cells, read-out: Ratio IC50. The procedure, abridged: as §1
Series [3] concerns MCF7. Put plainly: Cytotoxicity against human MCF7 cells assessed as reduction in cell viability measured after 48 hrs by CCK-8 assay. Type of series: functional, cell-based. The following applies: MCF7, 48 h. The method, boiled down: (§2)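 CCK-8 viability: cells grown in RPMI-1640 with 10% FBS, 1×10^4 per well, attached 24 h, then medium replaced with fresh medium containing a range of compound concentrations for 48 h at 37 °C, 5% CO2. CCK-8 added 3 h, absorbance 450 nm; vehicle control set as 100%. IC50 by nonlinear regression, mean ± SD, at least two experiments in triplicate.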

The nature of series [4]: Cytotoxicity against human PNT2 cells assessed as reduction in cell viability measured after 48 hrs by CCK-8 assay. Type of series: toxicity, cell-based. The procedure, abridged:
as §2
Background: Tetrazolium dyes change colour on reduction, which living cells bring about.

A short description of series [5]: Cytotoxicity against human MCF-10A cells assessed as reduction in cell viability measured after 48 hrs by CCK-8 assay. Type of series: toxicity, cell-based. The procedure, abridged: as §2
For series [6], the system named is PC-3. Put plainly: Induction of nitric oxide production in human PC-3 cells assessed as nitrite level at 100 uM measured after 12 to 48 hrs by Griess assay. It is filed as functional. Conditions: time 12-48 hrs. The procedure, abridged:
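PC3 cells were seeded at 1×10^4 per well and grown 24 h, then moved to serum-free RPMI with 100 μM compound for 12, 24 or 48 h at 37 °C. Supernatant was mixed with 1% sulfanilamide in 2.5% H3PO4 (10 min, dark), then 0.1% NED (10 min, 37 °C), and A540 was read. Nitrite was calculated from a NaNO2 curve (0–100 μM). Controls were DMSO and SNP 100 μM. Data from ≥3 independent experiments in triplicate, mean ± SD.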
In general terms: Nitrite, measured by Griess reagent, commonly stands in for NO production.

Series [7] concerns PC-3. The experiment in a line: Cytotoxicity against human PC-3 cells assessed as reduction in cell viability measured after 48 hrs by CCK-8 assay. It is filed as functional, cell-based. The following applies: PC-3, 48 h. The method, boiled down:
as §2

In series [8] the test system is OVCAR-3. Put plainly: Cytotoxicity against human OVCAR-3 cells assessed as reduction in cell viability measured after 48 hrs by CCK-8 assay. It is filed as functional, cell-based. Conditions: OVCAR-3, 48 h. The procedure, abridged: as §2
The subject of series [9] is PC-3. Put plainly: Cytotoxicity against human PC-3 cells assessed as reduction in cell viability at 0.24 uM measured after 24 hrs by SRB assay. It is filed as functional, cell-based. The procedure, abridged: (§3)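 SRB assay: PC3 seeded 1×10^4 per well, after 24 h exposed 24 h at 37 °C, 5% CO2 with or without 1 mM N-acetyl-L-cysteine; vehicle 0.1% DMSO. Fixed with 15% TCA at 4 °C for 1 h, dried, stained 0.4% sulforhodamine B, dye solubilized in 10 mM Tris, absorbance 540 nm; ANOVA/Tukey.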

The subject of series [10] is PC-3. The experiment in a line: Cytotoxicity against human PC-3 cells assessed as reduction in cell viability at 0.24 uM measured after 24 hrs in presence of antioxidant N-acetyl-L-cysteine by SRB assay. Type of series: functional, cell-based. The method, boiled down: as §3
Background: The SRB assay estimates cell density from bound dye.

For series [11], the system named is PC-3. The experiment in a line: Cytotoxicity against human PC-3 cells assessed as reduction in cell viability at 0.05 uM measured after 24 hrs by SRB assay. Type of series: functional, cell-based. The procedure, abridged:
as §3

The test system of series [12] is PC-3. Put plainly: Cytotoxicity against human PC-3 cells assessed as reduction in cell viability at 0.05 uM measured after 24 hrs in presence of antioxidant N-acetyl-L-cysteine by SRB assay. Type of series: functional, cell-based. The procedure, abridged: as §3

Each structure is given as a SMILES string. Active and inactive are the calls of the source. No cut-off for these calls is given here.

Broadly, the IC50 is the midpoint of a concentration-inhibition curve. With `O=S(=O)(c1ccccc1)c1c(OCCCCCCO)no[n+]1[O-]`, the figures for the selectivity ratio in [1] and in series [2] were 0.9 and 3.4, respectively. The 50% inhibitory concentration (IC50) in series [3] was found to be 2 µM; in [7], 3.8 µM; in [8], 2.2 µM. For the same compound, the IC50 at 48 h was 12.9 µM in [4] and 1.7 µM in [5]. For the same compound, the Activity in series [6] is 3.2 µM.

As to `O=S(=O)(c1ccccc1)c1c(OCCCO)no[n+]1[O-]`, the figures for the selectivity ratio in series [1] and in series [2] were 0.9 and 0.3, respectively. Also, the outcome in series [9] was Active. Further, the IC50 in [3] stood at 2.1 µM; in [7], 7.2 µM; in series [8] it was 3.3 µM. The IC50 at 48 h stood at 1.9 µM in series [4] and 1.8 µM in [5]. Besides, the Activity in series [6] was 3.2 µM. Besides, in series [10], the outcome was inactive.

As to `COc1cc(/C=C/C(=O)N2CCC=CC2=O)cc(OC)c1OC` [PIPLARTINE], the selectivity ratio in [1] was determined as 1; in series [2], 1.5. Moreover, the IC50 came to 5.4 µM in [3], 5.6 µM in series [7] and 3.5 µM in [8]. Further, the half-inhibitory concentration (IC50) at 48 h in series [4] came to 8.5 µM; in series [5], 5.3 µM.

Turning to `O=S(=O)(c1ccccc1)c1c(OCCCCCCCCCCCCO)no[n+]1[O-]`, the selectivity ratio in [1] amounted to 3.4; in [2], 137. The concentration for half-maximal inhibition (IC50) was determined as 4.3 µM in [3], 0.13 µM in [7] and 0.04 µM in [8]. The IC50 at 48 h amounted to 17.6 µM in [4] and 14.8 µM in [5]. Also, the result in series [11] was Active. Also, the outcome in [12] was inactive. In addition, the Activity in series [6] was 3.2 µM.

As for `COc1cc(/C=C/C(=O)N2CCC=CC2=O)cc(OC)c1OCCCCCCOc1no[n+]([O-])c1S(=O)(=O)c1ccccc1`, the values for the selectivity ratio in series [1] and in [2] were 3.1 and 26.2, respectively. Besides, the IC50 in [3] is 1.1 µM; in series [7], 0.13 µM; in series [8] it was 0.3 µM. The results for the IC50 at 48 h in [4] and in [5] were 3.3 µM and 3.6 µM, respectively. For the same compound, the Activity in series [6] was determined as 23.5 µM.
